{"source": "ChEMBL document CHEMBL4699394", "about": "“Insights into structural and physicochemical properties required for beta-hematin inhibition of privileged triarylimidazoles” (RSC Med Chem, 2020)", "key": {"HeLa": {"tested_on": "HeLa", "assay": "Cytotoxicity against human HeLa cells assessed as reduction in cell viability at 20 uM incubated for 48 hrs by FACS analysis", "format": "cell-based"}, "Hemozoin": {"tested_on": "Hemozoin", "assay": "Inhibition of beta-hematin formation assessed as reduction in hemozoin formation incubated for 20 hrs by NP40 detergent-mediated assay", "procedure,_shortened": "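In vitro β-hematin formation assay buffered at acidic pH 4.8 to mimic the parasite digestive vacuole. IC50 is the mean of experiments run in technical triplicate.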"}, "Plasmodium falciparum [1]": {"tested_on": "Plasmodium falciparum", "assay": "Antimalarial activity against Plasmodium falciparum 3D7 infected in human Erythrocyte assessed as reduction in plasmodial growth incubated for 48 hrs by FACS analysis", "format": "functional, organism-based", "conditions": "3D7, Erythrocyte; call rule not given here", "procedure,_shortened": "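Dose-response IC50 against P. falciparum 3D7. Only compounds that reduced parasite viability below 10% in a 20 μM, 48 h single-concentration screen were tested. IC50 is the mean of experiments run in technical triplicate.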"}, "Plasmodium falciparum [2]": {"tested_on": "Plasmodium falciparum", "assay": "Antimalarial activity against Plasmodium falciparum 3D7 infected in human Erythrocyte assessed as plasmodial growth at 20 uM incubated for 48 hrs by FACS analysis relative to control", "format": "functional"}}}
{"compound": "O=[N+]([O-])c1ccccc1-c1nc(-c2ccccc2)c(-c2ccccc2)[nH]1", "values": [{"measurement": "Activity", "setting": "HeLa", "value": "Non-Toxic"}, {"measurement": "IC50", "setting": "Hemozoin", "value": "Not Active"}]}
{"compound": "O=[N+]([O-])c1cccc(-c2nc(-c3ccccc3)c(-c3ccccc3)[nH]2)c1", "values": [{"measurement": "Activity", "setting": "HeLa", "value": "Non-Toxic"}, {"measurement": "IC50", "setting": "Hemozoin", "value": "Not Active"}]}
{"compound": "c1ccc(-c2nc(-c3ccco3)[nH]c2-c2ccccc2)cc1", "values": [{"measurement": "Activity", "setting": "HeLa", "value": "Non-Toxic"}, {"measurement": "IC50", "setting": "Hemozoin; read-out: IC50", "value": 401, "unit": "µM"}]}
{"compound": "Clc1ccc(-c2nc(-c3ccccc3)c(-c3ccccc3)[nH]2)cc1", "values": [{"measurement": "Activity", "setting": "HeLa", "value": "Non-Toxic"}, {"measurement": "IC50", "setting": "Hemozoin", "value": "Not Active"}]}
{"compound": "COc1ccccc1-c1nc(-c2ccccc2)c(-c2ccccc2)[nH]1", "values": [{"measurement": "Activity", "setting": "HeLa", "value": "Non-Toxic"}, {"measurement": "IC50", "setting": "Hemozoin", "value": "Not Active"}]}
{"compound": "Clc1cccc(-c2nc(-c3ccccc3)c(-c3ccccc3)[nH]2)c1", "values": [{"measurement": "Activity", "setting": "HeLa", "value": "Non-Toxic"}, {"measurement": "IC50", "setting": "Hemozoin", "value": "Not Active"}]}
{"compound": "COc1ccc(-c2nc(-c3ccccc3)c(-c3ccccc3)[nH]2)cc1", "values": [{"measurement": "Activity", "setting": "HeLa", "value": "Non-Toxic"}, {"measurement": "IC50", "setting": "Hemozoin; read-out: IC50", "value": 48.1, "unit": "µM"}]}
{"compound": "Cc1ccc(-c2nc(-c3ccccc3)c(-c3ccccc3)[nH]2)cc1", "values": [{"measurement": "Activity", "setting": "HeLa", "value": "Non-Toxic"}, {"measurement": "IC50", "setting": "Hemozoin; read-out: IC50", "value": 156, "unit": "µM"}]}
{"compound": "c1ccc(-c2nc(C3CCCCC3)[nH]c2-c2ccccc2)cc1", "values": [{"measurement": "Activity", "setting": "HeLa", "value": "Non-Toxic"}, {"measurement": "IC50", "setting": "Hemozoin; read-out: IC50", "value": "> 500", "unit": "µM"}]}
{"compound": "Cc1ccccc1-c1nc(-c2ccccc2)c(-c2ccccc2)[nH]1", "values": [{"measurement": "Activity", "setting": "HeLa", "value": "Non-Toxic"}, {"measurement": "IC50", "setting": "Hemozoin; read-out: IC50", "value": "> 500", "unit": "µM"}]}
{"compound": "Clc1ccc(-c2nc(-c3ccc(Br)cc3)[nH]c2-c2ccccc2)cc1", "values": [{"measurement": "IC50", "setting": "Plasmodium falciparum [1]", "value": 8, "unit": "µM"}, {"measurement": "Activity", "setting": "HeLa", "value": "Non-Toxic"}, {"measurement": "Activity", "setting": "Plasmodium falciparum [2]", "value": "<10", "unit": "%"}, {"measurement": "IC50", "setting": "Hemozoin; read-out: IC50", "value": 28.8, "unit": "µM"}]}
{"compound": "Fc1ccccc1-c1nc(-c2ccc(Cl)cc2)c(-c2ccccc2)[nH]1", "values": [{"measurement": "Activity", "setting": "HeLa", "value": "Non-Toxic"}, {"measurement": "IC50", "setting": "Hemozoin; read-out: IC50", "value": "> 500", "unit": "µM"}]}
{"compound": "Clc1ccc(-c2nc(-c3ccc(Cl)cc3)c(-c3ccccc3)[nH]2)cc1", "values": [{"measurement": "Activity", "setting": "HeLa", "value": "Non-Toxic"}, {"measurement": "IC50", "setting": "Hemozoin; read-out: IC50", "value": 39, "unit": "µM"}]}
{"compound": "Brc1ccc(-c2nc(-c3ccc(Br)cc3)c(-c3ccccc3)[nH]2)cc1", "values": [{"measurement": "Activity", "setting": "HeLa", "value": "Non-Toxic"}, {"measurement": "IC50", "setting": "Hemozoin; read-out: IC50", "value": 54.2, "unit": "µM"}]}
{"compound": "c1ccc(-c2nc(-c3ccc4ccccc4c3)[nH]c2-c2ccccc2)cc1", "values": [{"measurement": "Activity", "setting": "HeLa", "value": "Non-Toxic"}, {"measurement": "IC50", "setting": "Hemozoin", "value": "Not Active"}]}
{"compound": "Fc1ccc(-c2nc(-c3ccc(Cl)cc3)c(-c3ccccc3)[nH]2)cc1", "values": [{"measurement": "IC50", "setting": "Plasmodium falciparum [1]", "value": 6.5, "unit": "µM"}, {"measurement": "Activity", "setting": "HeLa", "value": "Non-Toxic"}, {"measurement": "Activity", "setting": "Plasmodium falciparum [2]", "value": "<10", "unit": "%"}, {"measurement": "IC50", "setting": "Hemozoin; read-out: IC50", "value": 28, "unit": "µM"}]}
{"compound": "Brc1ccc(-c2nc(-c3ccccc3)[nH]c2-c2ccc(Br)cc2)cc1", "values": [{"measurement": "IC50", "setting": "Plasmodium falciparum [1]", "value": 13, "unit": "µM"}, {"measurement": "Activity", "setting": "HeLa", "value": "Non-Toxic"}, {"measurement": "Activity", "setting": "Plasmodium falciparum [2]", "value": "<10", "unit": "%"}, {"measurement": "IC50", "setting": "Hemozoin", "value": "Not Active"}]}
{"compound": "COc1ccc(-c2nc(-c3ccc(Br)cc3)c(-c3ccccc3)[nH]2)cc1", "values": [{"measurement": "IC50", "setting": "Plasmodium falciparum [1]", "value": 1.5, "unit": "µM"}, {"measurement": "Activity", "setting": "HeLa", "value": "Non-Toxic"}, {"measurement": "Activity", "setting": "Plasmodium falciparum [2]", "value": "<10", "unit": "%"}, {"measurement": "IC50", "setting": "Hemozoin; read-out: IC50", "value": 20.3, "unit": "µM"}]}
{"compound": "Clc1ccc(-c2nc(-c3ccccc3)[nH]c2-c2ccccc2)cc1", "values": [{"measurement": "Activity", "setting": "HeLa", "value": "Non-Toxic"}, {"measurement": "IC50", "setting": "Hemozoin; read-out: IC50", "value": "> 500", "unit": "µM"}]}
{"compound": "Fc1ccccc1-c1nc(-c2ccccc2)c(-c2ccccc2)[nH]1", "values": [{"measurement": "Activity", "setting": "HeLa", "value": "Non-Toxic"}, {"measurement": "IC50", "setting": "Hemozoin; read-out: IC50", "value": "> 500", "unit": "µM"}]}
{"compound": "CCC(CC)c1nc(-c2ccccc2)c(-c2ccccc2)[nH]1", "values": [{"measurement": "IC50", "setting": "Plasmodium falciparum [1]", "value": 11, "unit": "µM"}, {"measurement": "Activity", "setting": "HeLa", "value": "Non-Toxic"}, {"measurement": "Activity", "setting": "Plasmodium falciparum [2]", "value": "<10", "unit": "%"}, {"measurement": "IC50", "setting": "Hemozoin", "value": "Not Active"}]}
{"compound": "Brc1ccc(-c2nc(-c3ccccc3)[nH]c2-c2ccccc2)cc1", "values": [{"measurement": "Activity", "setting": "HeLa", "value": "Non-Toxic"}, {"measurement": "IC50", "setting": "Hemozoin; read-out: IC50", "value": 294, "unit": "µM"}]}
{"compound": "c1ccc(-c2nc(-c3c[nH]c4ccccc34)[nH]c2-c2ccccc2)cc1", "values": [{"measurement": "Activity", "setting": "HeLa", "value": "Non-Toxic"}, {"measurement": "IC50", "setting": "Hemozoin; read-out: IC50", "value": 72.8, "unit": "µM"}]}
{"compound": "Fc1cccc(-c2nc(-c3ccccc3)c(-c3ccccc3)[nH]2)c1", "values": [{"measurement": "Activity", "setting": "HeLa", "value": "Non-Toxic"}, {"measurement": "IC50", "setting": "Hemozoin", "value": "Not Active"}]}
{"compound": "COc1ccc(-c2nc(-c3ccc(Cl)cc3)c(-c3ccccc3)[nH]2)cc1", "values": [{"measurement": "IC50", "setting": "Plasmodium falciparum [1]", "value": 11, "unit": "µM"}, {"measurement": "Activity", "setting": "HeLa", "value": "Non-Toxic"}, {"measurement": "Activity", "setting": "Plasmodium falciparum [2]", "value": "<10", "unit": "%"}, {"measurement": "IC50", "setting": "Hemozoin; read-out: IC50", "value": 20.5, "unit": "µM"}]}
{"compound": "O=[N+]([O-])c1cccc(-c2nc(-c3ccc(Cl)cc3)c(-c3ccccc3)[nH]2)c1", "values": [{"measurement": "Activity", "setting": "HeLa", "value": "Non-Toxic"}, {"measurement": "IC50", "setting": "Hemozoin; read-out: IC50", "value": "> 500", "unit": "µM"}]}
{"compound": "Brc1ccc(-c2nc(-c3ccccc3)c(-c3ccccc3)[nH]2)cc1", "values": [{"measurement": "Activity", "setting": "HeLa", "value": "Non-Toxic"}, {"measurement": "IC50", "setting": "Hemozoin; read-out: IC50", "value": 489, "unit": "µM"}]}
{"compound": "CCN(CC)CCCC(C)Nc1ccnc2cc(Cl)ccc12", "note": "(configuration not stated) [CHLOROQUINE]", "values": [{"measurement": "IC50", "setting": "Hemozoin; read-out: IC50", "value": 16.9, "unit": "µM"}]}
